# From article PMC4879609 (Molecular microbiology, 2016)
# Values joined by “and” are separate entries in the source; they are usually repeats but may differ in a detail not shown here. Equal entries are not always repeated. Where two headings read alike, the source gives them in different places.
# T1: LmGMPR (Leishmania major, UniProt Q4QEB3)
# T1 sequence (Q4QEB3 1-492): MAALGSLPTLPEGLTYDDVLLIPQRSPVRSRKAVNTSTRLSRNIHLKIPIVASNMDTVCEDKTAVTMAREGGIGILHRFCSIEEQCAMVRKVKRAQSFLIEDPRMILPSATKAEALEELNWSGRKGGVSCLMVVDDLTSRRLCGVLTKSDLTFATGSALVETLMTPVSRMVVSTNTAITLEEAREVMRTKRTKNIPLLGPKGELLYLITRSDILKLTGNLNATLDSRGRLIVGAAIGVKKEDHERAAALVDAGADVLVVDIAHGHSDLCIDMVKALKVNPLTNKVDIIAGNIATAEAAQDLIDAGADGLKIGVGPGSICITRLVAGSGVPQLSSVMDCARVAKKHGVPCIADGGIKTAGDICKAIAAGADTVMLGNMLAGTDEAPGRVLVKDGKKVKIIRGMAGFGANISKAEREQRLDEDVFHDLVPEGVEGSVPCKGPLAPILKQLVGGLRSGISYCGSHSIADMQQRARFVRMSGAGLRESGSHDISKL
# Assays:
# [1] = target: T2, LdIMPDH (Leishmania donovani, UniProt P21620); assay: Rate zonal centrifugation, quaternary structure of LdIMPDH; design: species or system L. donovani; conditions: saturating nucleotide, glycerol gradient
# [2] = target: T1, LmGMPR; assay: Steady-state kinetic analysis of LmGMPR; assay type: biochemical, L. major; conditions: for Increase in NADPH Km value: saturating concentrations of GMP
# [3] = target: T1, LmGMPR; assay: Fluorescence titration of nucleotide binding to full length LmGMPR; design: species or system L. major
# [4] = target: LmGMPR CBS domain (His6-gmpr92-222) (Leishmania major, UniProt Q4QEB3); assay: Intrinsic fluorescence binding to LmGMPR CBS domain; design: species or system L. major
# [5] = target: T2, LdIMPDH; assay: biochemical; assay type: binding
# [6] = target: LdIMPDH CBS domain (His6-impdh112-223) (Leishmania donovani, UniProt P21620); assay: Intrinsic fluorescence binding to LdIMPDH CBS domain; design: species or system L. donovani
# [7] = target: T1, LmGMPR; assay: Rate zonal centrifugation, quaternary structure of LmGMPR; design: species or system L. major; conditions: saturating (1.0 mM) nucleotide, 5–40% glycerol gradient
# In short: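 Recombinant LmGMPR expressed in GMPR-deficient E. coli and purified by ammonium sulfate fractionation and Cibacron blue chromatography. Spun at 34,000 rpm for 16 h at 4 °C; 50 μg bovine hemoglobin as internal standard.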
# [8] = target: T2, LdIMPDH; conditions: read-out: inhibition constant (Ki); ref Dobie et al., 2007; cited from earlier work
# [9] = system: Leishmania; assay: Leishmania growth in media with defined purine source in presence of MPA; assay type: cell-based; conditions: media supplemented with either guanine or xanthine (Fig. S2)
# [10] = target: eukaryotic IMPDH enzymes, including human and Leishmania; conditions: literature values; cited from earlier work
# [11] = target: Leishmania major guanosine 5'-monophosphate reductase (Leishmania major); assay: rate zonal centrifugation on a glycerol gradient
# [12] = target: the molecule itself; assay: rate zonal centrifugation on a glycerol gradient
# [13] = target: the molecule itself; assay: rate zonal centrifugation on a glycerol gradient; remark: listed apart in the source
# [14] = read-out: Kd1, 26 μM LmGMPR, no NADPH, fluorescence at 335 nm
# [15] = 20 μM LdIMPDH, single phase binding isotherm
molecule,measurement,setting,value
Nc1ncnc2c1ncn2[C@@H]1O[C@H](COP(=O)(O)O)[C@@H](O)[C@H]1O [AMP],Quaternary structure of LdIMPDH,[1],tetrameric structure
Nc1ncnc2c1ncn2[C@@H]1O[C@H](COP(=O)(O)OP(=O)(O)OP(=O)(O)O)[C@@H](O)[C@H]1O [ATP],Decrease in Vmax value,[2]; 1.0 mM ATP,~ 4 fold
same,Increase in GMP Ks (Km) value,[2]; 1.0 mM ATP,10 fold and ~ 10 fold
same,Increase in NADPH Km value,[2],~ 2 fold
same,Kd,[3]; [14],87 ± 24 µM
same,Binding saturation,[4]; up to 3.0 mM,saturation binding was not attained
same,Kd,[5]; [15],130 ± 11 µM
same,Kd,[6]; intrinsic fluorescence changes,148 ± 19 µM
same,Quaternary structure of LmGMPR,[7],monomeric and dimeric forms
same,Quaternary structure of LdIMPDH,[1],tetrameric structure
"Nc1nc2c(ncn2[C@@H]2O[C@H](COP(=O)(O)O)[C@@H](O)[C@H]2O)c(=O)[nH]1 [GMP, guanosine 5′-monophosphate]",Kd,[3],20 ± 2 µM
same,Kd,[4],333 ± 27 µM
same,Kd,[5],66 ± 7 µM
same,Quaternary structure of LmGMPR,[7],stabilized the formation of the LmGMPR tetramer
same,Quaternary structure of LdIMPDH,[1],tetrameric structure
same,Ki,[8],~200 µM
Nc1nc2c(ncn2[C@@H]2O[C@H](COP(=O)(O)OP(=O)(O)OP(=O)(O)O)[C@@H](O)[C@H]2O)c(=O)[nH]1 [GTP],Decrease in GMP Ks value,[2]; 10 μM GTP,~ 3 fold
same,Increase in Vmax value,[2]; 10 μM GTP,~ 8 fold
same,Increase in NADPH Km value,[2],~ 2 fold
same,Utilization as substrate by LmGMPR,[2]; steady state kinetic analysis,not utilized as a substrate
same,Kd,[3]; [14],16 ± 1 µM
same,Kd,"[4]; single phase binding isotherm, 35 μM His6-gmpr92-222",188 ± 19 µM
same,Kd,[5]; [15],67 ± 5 µM
same,Quaternary structure of LmGMPR,[7],stabilized the formation of the LmGMPR tetramer
"COc1c(C)c2c(c(O)c1C/C=C(\C)CCC(=O)O)C(=O)OC2 [MPA, mycophenolic acid]",Ki,[2],~20 µM
same,Mode of inhibition of LmGMPR,[2],competitive inhibitor of NADPH
same,Effect on parasite growth,[9],refractory to MPA
same,Ki,[10],4 to 20 nM
[Mg+2] [Mg^2+],Effect on LmGMPR enzymatic activity,[2]; added to the reaction buffer,no significant affect on enzymatic activity
NC(=O)C1=CN([C@@H]2O[C@H](COP(=O)(O)OP(=O)(O)OC[C@H]3O[C@@H](n4cnc5c(N)ncnc54)[C@H](O)[C@@H]3O)[C@@H](O)[C@H]2O)C=CC1 [NADH],Use as hydride donor for reductive deamination of GMP,[2]; NADH up to 5.0 mM,failed to induce the reductive deamination of GMP
NC(=O)C1=CN([C@@H]2O[C@H](COP(=O)(O)OP(=O)(O)OC[C@H]3O[C@@H](n4cnc5c(N)ncnc54)[C@H](OP(=O)(O)O)[C@@H]3O)[C@@H](O)[C@H]2O)C=CC1 [NADPH],Kd,"[3]; absence of GMP, shift of NADPH emission λmax, excitation 340 nm, equation 3",27 ± 4 µM
O=c1[nH]cnc2nc[nH]c12 [hypoxanthine],Binding to LdIMPDH,[5]; concentration of 2.0 mM,no significant binding
same,Binding to LdIMPDH CBS domain,[6],no saturable binding
Leishmania major guanosine 5'-monophosphate reductase (enzyme),stoichiometry N,[11],2
"Leishmania donovani inosine 5'-monophosphate dehydrogenase (enzyme, UniProt P21620 1-514, looked up) MATNNANYRIKTIKDGCTAEELFRGDGLTYNDFIILPGFIDFGAADVNISGQFTKRIRLHIPIVSSPMDTITENEMAKTMALMGGVGVLHNNCTVERQVEMVKSVKAYRNGFISKPKSVPPNTPISNIIRIKEEKGISGILVTENGDPHGKLLGIVCTKDIDYVKNKDTPVSAVMTRREKMTVERAPIQLEEAMDVLNRSRYGYLPIVNENDEVVNLCSRRDAVRARDYPHSTLDKSGRLICAAATSTRPEDKRRVAALADVGVDVLVLDSSQGNTIYQIAFIKWVKSTYPHLEVVAGNVVTQDQAKNLIDAGADGIRIGMGSGSICITQEVLACGRPQGTAVYKVAQYCASRGVPCTADGGLRQVGDICKALAIGANCAMLGGMLSGTTETPGEYFFKGGVRLKVYRGMGSLEAMSQGKESGKRYLSENEAVQVAQGVSGNVVDKGSAAKLIAYVSKGLQQSAQDIGEISFDAIREKMYAGQVLFSRRSPTAQGEGGVHSLHSYEKKLFAAKM",stoichiometry N,[12],4
same,stoichiometry N,[13],2
